In PubChem BioAssay:
Records with an inconclusive call do not appear.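 Rule for the calls, unless noted: active = RAM network inhibition above 8.4% in each of two replicates, 3 SD over the compound average; inconclusive = above 8.4% inhibition in only one replicate; inactive = 8.4% inhibition or less in each replicate.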

What was measured:
[1] = S. cerevisiae growth inhibition in permissive medium (OD615), pilot counter-assay for S. cerevisiae lifespan shortening project, permissive growth control (AID 705;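 active = growth inhibition above 25% in both replicates, a cutoff set 3 SD above the mean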); conditions: OD615, 24 h, at 10 µM, hits give high values
Method in brief: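 Timing: 24 h exposure, 30 °C / Material: Saccharomyces cerevisiae strain carrying genetically modified DeaD replicative-lifespan system / Signal: OD at 615 nm / Compound: 10 µM single dose, 0.25% DMSO / Medium: SC raffinose/galactose permissive medium / Evaluation: reduction in yeast growth (OD615)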

[2] = S. cerevisiae growth inhibition in restrictive medium, OD615, pilot screen, restrictive growth control, yeast lifespan reduction project (AID 706;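 active = growth inhibition above a set limit, 3 SD over mean compound inhibition, in both replicates, cut at about 43% in these data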;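 note: modified DeaD lifespan yeast strain shifted to restrictive glucose medium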); conditions: OD615, 48 h, at 10 µM, hits give high values
Method in brief: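 System: Engineered S. cerevisiae DeaD strain | Detection: OD615 | Buffer or medium: CSMM-D glucose medium | Doses: 10 µM compound, 0.25% DMSO | Timing: 4 h pre-growth plus 48 h compound exposure, 30 °C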

[3] = doxorubicin toxicity protection in MRP-1 cells – H69AR cells, CellTiter-Glo, duplicate, MRP-1 activator project, pilot screen (AID 807;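 active = viability increase at or above a cutoff of the median across tested compounds plus 3 SD, cut at about 8.5% in these data, passing the limit was not always enough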;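 note: compound pretreatment 18-22 h then 72 h combined with doxorubicin; 0% = doxorubicin alone and 100% = vehicle without doxorubicin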); conditions: H69AR viability with doxorubicin, CellTiter-Glo luminescence; at 10 µM; hits give high values
[4] = viability of HCT116 without oncogenic beta-catenin – human colon tumor cells, pilot screen (AID 823;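 active = cell viability at or below a set limit in both duplicate runs, the limit being the all-compound median minus 4 SD, cut at about 23% in these data, passing the limit was not always enough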;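 note: 0% = wells killed by 20 µM Hyamine and 100% = untreated DMSO cell wells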); conditions: HCT116 beta-catenin knockout viability, CellTiter-Glo, 60 h; at 10 µM; hits give low values
[5] = viability of PTEN-null HCT116 cells – cell-based, HCT116 clonal line, CellTiter-Glo, pilot screen (AID 824;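 active = viability at or below 27.92% in each of two runs, the all-compound median minus 4 SD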;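 note: 0% = 20 µM Hyamine control and 100% = vehicle cell control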); conditions: HCT116 PTEN-deleted viability, 60 h, at 10 µM, hits give low values
[6] = RAM pathway blockade in budding yeast – dse1pr::URA3 reporter, 5-FOA selection, pilot screen (AID 869;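 active = inhibition over a set limit, the all-compound mean plus 3 SD, in both replicate runs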;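 note: 0% = DMSO wells with no growth and 100% = 10 µM 1-NA-PP1 with full growth; RAM network block rescues cells from 5-FOA so hits raise OD615 growth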); conditions: S. cerevisiae dse1pr::URA3 5-FOA growth, OD615, 2 d; at 10 µM; hits give high values; strain carries analog-sensitive mutant Cbk1 kinase
[7] = RAM signaling pathway blockade in yeast – S. cerevisiae, Pdr1DBD-CYC8 efflux-inhibited sensitized strain, primary screen (AID 1298);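 note: 0% = DMSO untreated cells without growth and 100% = 10 µM 1-NA-PP1 full growth; higher means more yeast growth rescued from 5-FOA killing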; conditions: S. cerevisiae cbk1-as DSE1-URA3 strain, 5-FOA growth OD615, 2 d; at 50 µM; hits give high values

CCC1CCCCN1C(=O)CSc1nc2c(cnn2-c2ccc(C)cc2)c(=O)[nH]1 (stereo not drawn)
inactive: growth inhibition [1] -3.04% | growth inhibition [2] -5.33% | viability increase [3] -3.73% | viability [4] 97.2% | viability [5] 87.1% | inhibition [6] 1.71% | RAM network inhibition [7] 6.97%

Cn1c(=O)cc(N2CCCCC2)[nH]c1=O
inactive: growth inhibition [1] -15.3% | growth inhibition [2] -7.48% | viability increase [3] -0.1% | viability [4] 111% | viability [5] 97% | inhibition [6] 1.59% | RAM network inhibition [7] -0.8%

NC(=O)c1cc(N2C(=O)C3CC=CCC3C2=O)ccc1N1CCCCC1 (stereo not drawn)
inactive: growth inhibition [1] -21.2% | growth inhibition [2] -3.95% | viability increase [3] 0.16% | viability [4] 93.1% | viability [5] 92.4% | inhibition [6] 1.98% | RAM network inhibition [7] 4.2%

O=C(NCCCn1ccnc1)c1cc(C2CC2)on1
inactive: growth inhibition [1] -14.9% | growth inhibition [2] -11.1% | viability increase [3] 0.19% | viability [4] 105% | viability [5] 103% | inhibition [6] 1.95% | RAM network inhibition [7] 6.12%

Nc1ccc(OCc2ccccc2)cc1
inactive: growth inhibition [1] -14.4% | growth inhibition [2] -9.93% | viability increase [3] -4.17% | viability [4] 98.7% | viability [5] 89.4% | inhibition [6] 1.9% | RAM network inhibition [7] 5.27%

CCC(Sc1nc(C)cc(=O)[nH]1)C(=O)Nc1sc2c(c1C#N)CCCC2 (stereo not drawn)
inactive: growth inhibition [1] -14% | growth inhibition [2] -12.3% | viability increase [3] -3.49% | viability [4] 92.9% | viability [5] 91.4% | inhibition [6] 2.01% | RAM network inhibition [7] 6.25%

Cc1cc(Nc2cc(C(=O)O)ccc2C)n2ncnc2n1
inactive: growth inhibition [1] 4.96% | growth inhibition [2] -2.32% | viability increase [3] 0.41% | viability [4] 95.9% | viability [5] 102% | inhibition [6] 0.71% | RAM network inhibition [7] 0.57%

CCSc1nc2c([nH]c3ccccc32)c(=O)n1C
inactive: growth inhibition [1] -14.2% | growth inhibition [2] -9.45% | viability increase [3] -4.7% | viability [4] 105% | viability [5] 100% | inhibition [6] 3.67% | RAM network inhibition [7] 0.53%

N#CCCN1CCN(S(=O)(=O)c2ccc(S(=O)(=O)N3CCOCC3)cc2)CC1
inactive: growth inhibition [1] -6.47% | growth inhibition [2] 4.95% | viability increase [3] 0.97% | viability [4] 95.2% | viability [5] 98.8% | inhibition [6] -0.88% | RAM network inhibition [7] -2.16%

O=C(OCCNc1ncc(C(F)(F)F)cc1Cl)c1ccc(S(=O)(=O)N2CCOCC2)cc1
inactive: growth inhibition [1] -5% | growth inhibition [2] -18.4% | viability increase [3] -2.03% | viability [4] 88.8% | viability [5] 97.9% | inhibition [6] 1.17% | RAM network inhibition [7] 9.46%

COc1cc(NC(=O)c2cc(C(C)C)on2)cc(OC)c1OC
inactive: growth inhibition [1] -12.3% | growth inhibition [2] 14.9% | viability increase [3] -1.85% | viability [4] 95.2% | viability [5] 94.5% | inhibition [6] -0.755% | RAM network inhibition [7] -0.99%

Cn1c(C(=O)NCCN2CCN(Cc3ccccc3)CC2)cc2c(=O)n(C)c3ccccc3c21
inactive: growth inhibition [1] -0.4% | growth inhibition [2] 5.33% | viability increase [3] -6.61% | viability [4] 78.5% | viability [5] 79% | inhibition [6] -0.115% | RAM network inhibition [7] 2.19%

Cc1cc2cc(CCNC(=O)CC(C)(C)C)c(=O)[nH]c2cc1C
inactive: growth inhibition [1] -11.3% | growth inhibition [2] -21% | viability increase [3] -0.18% | viability [4] 101% | viability [5] 98.7% | inhibition [6] 2.57% | RAM network inhibition [7] 5.74%

COC(=O)c1cc(COc2ccc3oc(C)c(C(=O)OC)c3c2)c(C)o1
inactive: growth inhibition [1] 4.47% | growth inhibition [2] -14.8% | viability increase [3] 0.77% | viability [4] 74.4% | viability [5] 74.5% | inhibition [6] 2.19% | RAM network inhibition [7] 3.15%

COCCN1Cc2cccc(C(=O)NCc3ccccn3)c2C1=O
inactive: growth inhibition [1] -2.71% | growth inhibition [2] -0.385% | viability increase [3] -0.59% | viability [4] 103% | viability [5] 110% | inhibition [6] 0% | RAM network inhibition [7] 1.61%

COc1ccc(S(=O)(=O)Cc2ccc(C(=O)NCc3cccnc3)o2)cc1
inactive: growth inhibition [1] -4.57% | growth inhibition [2] -10.1% | viability increase [3] -5% | viability [4] 88.2% | viability [5] 84% | inhibition [6] 1% | RAM network inhibition [7] 3.45%

COc1ccc(Br)cc1CNC(=O)C1CCC(=O)N1C(C)C (stereo not drawn)
inactive: growth inhibition [1] 6.52% | growth inhibition [2] 4.42% | viability increase [3] -2.9% | viability [4] 91.7% | viability [5] 94.7% | inhibition [6] 1.99% | RAM network inhibition [7] 3.58%

O=C(OCCN1C(=O)c2ccccc2C1=O)c1cccs1
inactive: growth inhibition [1] -5.91% | growth inhibition [2] -1.62% | viability increase [3] -1.54% | viability [4] 104% | viability [5] 100% | inhibition [6] 0.61% | RAM network inhibition [7] 2.97%

CCC(C)NC(=O)CNC(=O)Cn1c(C)cc2ccccc2c1=O (stereo not drawn)
inactive: growth inhibition [1] -4.49% | growth inhibition [2] -8.84% | viability increase [3] -2.27% | viability [4] 102% | viability [5] 94.2% | inhibition [6] 0.04% | RAM network inhibition [7] 4.72%

Cc1cc(C)nc(SCC(=O)c2ccc(O)cc2O)n1
inactive: growth inhibition [1] -0.2% | growth inhibition [2] 9.03% | viability increase [3] -3.73% | viability [4] 99.7% | viability [5] 99.4% | inhibition [6] 1.04% | RAM network inhibition [7] -1.2%

Cc1cc(C)n(-c2nc(C)nc(NCc3ccccc3)n2)n1
inactive: growth inhibition [1] -17.5% | growth inhibition [2] -11.6% | viability increase [3] -2.88% | viability [4] 88.4% | viability [5] 82.7% | inhibition [6] 0.215% | RAM network inhibition [7] 0.98%

CC(=O)Nc1nc2ccccc2n1CCN(C)C
inactive: growth inhibition [1] -5.31% | growth inhibition [2] -3.15% | viability increase [3] -0.15% | viability [4] 99.3% | viability [5] 103% | inhibition [6] 2.95% | RAM network inhibition [7] 7.04%

CCOC(=O)c1ccc(NC(=O)c2nccnc2C(=O)O)cc1
inactive: growth inhibition [1] -4.96% | growth inhibition [2] -2.24% | viability increase [3] -1.42% | viability [4] 98.1% | viability [5] 96.6% | inhibition [6] 1.07% | RAM network inhibition [7] -0.42%

COCCNC(=O)CN1CCOc2ccccc21
inactive: growth inhibition [1] -22.5% | growth inhibition [2] 14.5% | viability increase [3] -4.65% | viability [4] 94.6% | viability [5] 102% | inhibition [6] 0.98% | RAM network inhibition [7] 3.11%

O=C(c1csc2c1CCCC2)n1cccn1
inactive: growth inhibition [1] 13.2% | growth inhibition [2] 15.7% | viability increase [3] -0.86% | viability [4] 98.7% | viability [5] 106% | inhibition [6] 1.69% | RAM network inhibition [7] -0.11%

COc1ccc(-c2nnc(SCC(=O)N3CCN(c4ccccc4)CC3)o2)cc1OC
inactive: growth inhibition [1] -7.28% | growth inhibition [2] 7.65% | viability increase [3] -6.37% | viability [4] 73.7% | viability [5] 90% | inhibition [6] 1.64% | RAM network inhibition [7] 1.67%

CC(=O)c1ccc(OCCCC(=O)NCC(c2ccco2)N(C)C)cc1 (stereo not drawn)
inactive: growth inhibition [1] 4.54% | growth inhibition [2] -0.015% | viability increase [3] -4.73% | viability [4] 68.9% | viability [5] 85.3% | inhibition [6] 0.755% | RAM network inhibition [7] 1.98%

COc1ccc(C(=O)Nc2ccc(S(=O)(=O)N3CCCCC3C)cc2)c(OC)c1OC (stereo not drawn)
inactive: growth inhibition [1] -3.56% | growth inhibition [2] -3.8% | viability increase [3] -0.18% | viability [4] 91.2% | viability [5] 96.1% | inhibition [6] 0.03% | RAM network inhibition [7] 1.24%

C(=N\c1nc2ccccc2n1Cc1ccccc1)/c1cccs1
inactive: growth inhibition [1] -3.85% | growth inhibition [2] -3.94% | viability increase [3] -3.85% | viability [4] 88.7% | viability [5] 88.6% | inhibition [6] 1.94% | RAM network inhibition [7] 4.3%

O=C(CC1CCCCC1)NCCCN1CCOCC1
inactive: growth inhibition [1] 1.88% | growth inhibition [2] -3.55% | viability increase [3] 1.14% | viability [4] 92% | viability [5] 102% | inhibition [6] 1.58% | RAM network inhibition [7] 1.38%

COc1ccccc1-c1c(C)nn2c(C)cc(C)nc12
inactive: growth inhibition [1] -5.75% | growth inhibition [2] -1.54% | viability increase [3] -1.88% | viability [4] 97.5% | viability [5] 97.3% | inhibition [6] 0.895% | RAM network inhibition [7] 1.79%

COc1ccccc1OCC(=O)Nc1ccc(S(=O)(=O)NC(C)=O)cc1
inactive: growth inhibition [1] -17% | growth inhibition [2] -5.72% | viability increase [3] 1.56% | viability [4] 89.2% | viability [5] 103% | inhibition [6] 0.645% | RAM network inhibition [7] 2.08%

c1ccc(-c2cnc(-c3cccnc3)o2)cc1
inactive: growth inhibition [1] 0.08% | growth inhibition [2] 7.29% | viability increase [3] -4.72% | viability [4] 95.5% | viability [5] 94.4% | inhibition [6] 2.12% | RAM network inhibition [7] 1.68%

CCc1nnc(NC(=O)CSc2nccn2-c2cc(C)cc(C)c2)s1
inactive: growth inhibition [1] 3.21% | growth inhibition [2] 23% | viability increase [3] -6.31% | viability [4] 86.2% | viability [5] 75.8% | inhibition [6] 0.195% | RAM network inhibition [7] -1.37%
